Key:
Influenza A virus = test: Antiviral activity against Influenza A virus (A/Puerto Rico/8/1934(H1N1)) infected in MDCK cells assessed as inhibition of virus-induced cytopathic effect after 48 hrs by CellTitre-Glo assay; assay type: functional, organism-based
Summary of the method: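 MDCK cells infected with PR8 H1N1. IC50 is the compound concentration at which half of the infected cells survive. Only compounds with CC50 above 50 μM in MDCK cells were tested.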

MDCK = test: Cytotoxicity against MDCK cells after 48 hrs by methylene blue dye-based spectroscopy relative to control; assay type: cell-based, Canis lupus familiaris; details: dog
Summary of the method: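 MDCK cells. CC50 is the compound concentration that kills half of the cell population.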

[1] = Inhibition of influenza A virus H1N1 endonuclease N-terminal domain of PA-subunit expressed in Escherichia coli BL21(DE3) using FAM-AAT CGC AGG CAG CAC TC-TAM as substrate by FRET assay
Summary of the method: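 Recombinant PA_N construct from pH1N1 2009 influenza in a FRET read-out of endonuclease cleavage. Compounds were first screened at 200 μM, then run in dose-response to derive IC50.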

[2] = Influenza A virus, A/Puerto Rico/8/1934(H1N1), MDCK, 48 h, read-out: IC50

Row | Compound | IC50 (Influenza A virus; [2]) [µM] | CC50 (MDCK; read-out: CC50) [µM] | IC50 [1] [µM] | IC50 (Influenza A virus; mdck) | CC50 (MDCK)
1 | COc1ccc(NC(=O)/C(O)=C/C(=O)c2ccc(C)cc2)cc1 | > 50 | > 50 | 0.6 | – | –
2 | O=C1CC2(CCCCC2)Oc2c1ccc(O)c2O | > 100 | > 100 | 8 | – | –
3 | Cc1ccccc1CC(=O)c1ccc(O)c(O)c1O | – | 21 | 11 | – | –
4 | O=C(/N=C1/C(=O)Nc2ccc(Br)cc21)/C(O)=C/C(=O)c1ccc(Cl)cc1 | – | > 50 | 23 | – | –
5 | O=C(Cc1ccccc1)c1ccc(O)c(O)c1O | – | 18.1 | 1.5 | – | –
6 | COc1ccc(NC(=O)/C(O)=C/C(=O)c2ccc(Cl)cc2)cc1 | > 50 | > 100 | 0.74 | – | –
7 | O=C(Cc1ccccc1Cl)c1ccc(O)c(O)c1O | > 50 | > 50 | 5 | – | –
8 | O=C(/C=C(O)/C(O)=C/C(=O)c1ccc(Cl)cc1)c1ccc(Cl)cc1 | > 50 | > 100 | 11.7 | – | –
9 | COc1ccccc1N1CCN(/N=C/c2ccc(O)c(O)c2)CC1 | – | 13 | 2 | – | –
10 | C/C(=N/NC(=O)c1ccc(O)c(O)c1)c1ccc(C)cc1 | > 50 | > 50 | 2.1 | – | –
11 | Cc1ccc(C(=O)/C=C(O)/C(O)=C/C(=O)c2ccc(C)cc2)cc1 | 23 | > 50 | 6 | – | –
12 | O=C(N/N=C\c1ccccc1Cl)c1cc(O)c(O)c(O)c1 | 18 | > 100 | 14 | – | –
13 | O=C(N/N=C\c1cccc(Cl)c1Cl)c1ccc(O)c(O)c1 | – | 6.8 | 0.7 | – | –
14 | O=C(N/N=C\c1ccc(/C=N/NC(=O)c2ccc(O)c(O)c2)cc1)c1ccc(O)c(O)c1 | – | – | 23 | ND(Insoluble) | ND(Insoluble)
15 | CC(=O)N1CCC2(CC1)CC(=O)c1ccc(O)c(O)c1O2 | > 100 | > 100 | 46 | – | –
16 | Cc1ccccc1/C=N\NC(=O)c1ccc(O)c(O)c1 | > 50 | > 50 | 1.9 | – | –

From ChEMBL document CHEMBL3108673, “Computation-guided discovery of influenza endonuclease inhibitors” (ACS Med Chem Lett, 2014)
